Results on 97 compounds are retold here after ChEMBL document CHEMBL4513216, “Probing the Open Global Health Chemical Diversity Library for Multistage-Active Starting Points for Next-Generation Antimalarials” (ACS Infect Dis, 2020).

The data set in a line: Toxicity liver stage against HepG2, at 10uM. The class given is cell-based. Also on record: test concentration 10 uM, cell line HepG2-A16-CD81EGFP. As to conditions: human, HepG2-A16-CD81EGFP cells; read-out: INHIBITION
In a few lines: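 Uninfected HepG2-A16-CD81EGFP cells, 3 × 10^3 per well, 1536-well, plated on prespotted compound at 10 μM final, parasite-free screening media added to match infected plates; puromycin 10 μM positive, DMSO 0.5% negative; run in parallel with 48 h PbLuc assay at 37 °C, 5% CO2; viability by CellTiter-Glo luminescence, normalized to controls.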
Take `Cc1ccc(NC(=O)c2cc(S(=O)(=O)N3CCCCC3)c[nH]2)cc1F`: the cytotoxicity at 10 µM was determined as 1.26%.
The figure for `Cc1cc2nc(CO[C@H]3CN(CC4CC4)C[C@H]3F)[nH]c2cc1C` is 1.04%.
Consider `CN1CCCCC12CCN(c1nncs1)C2` (configuration not stated), for which the cytotoxicity at 10 µM turned out to be 7.1%.
On to `O=C(c1ncn2c1CNS(=O)(=O)c1ccccc1-2)N1CCCCC1`, for which the cytotoxicity at 10 µM stood at 9.52%.
The same measure for `Cc1cnc(N2CCC3(CC2)CC3CNC(=O)N(C)C)nc1` (configuration not stated): 8.82%; for `COCC1CN(Cc2ccoc2)Cc2cn(C)nc21` (configuration not stated): 7.55%.
The figure for `CO[C@H]1CCN(S(=O)(=O)c2cn(C)cn2)[C@H]1Cc1ccncc1` is 9.43%; for `CN(C)C(=O)N1CCN(C)c2ncccc2C1` it is -4.14%.
The same measure for `C[C@H]1C[C@@H]2CCN(C(=O)c3cnccn3)C[C@H]2O1`: 2.96%; for `O=C1COc2ccc(S(=O)(=O)NC3CC3)c3c2N1CCC3`: -16.7%.
As to `Cc1nn(Cc2ccc(C(=O)NC3CCS(=O)(=O)C3)cc2)c(C)c1Br` (configuration not stated), the cytotoxicity at 10 µM is -3.71%.
The same measure for `CCN(CC)C(=O)c1nnsc1-c1ccccc1`: 1.88%; for `O=C(CCn1ccnc1)N1CC[C@H](Oc2cccc(F)c2)[C@@H](O)CC1`: -1.83%.
The same measure for `CC(C)NC(=O)[C@@H]1CN(C(=O)C2CC2)C[C@]12Cc1ccccc1C(=O)N2`: 1.48%; for `CN(C)c1ncc(I)c(C2CCCN2S(C)(=O)=O)n1` (configuration not stated): 3.8%.
Consider `Cc1ccc(CC(=O)N2CCOC(c3ncc(CN(C)C)[nH]3)C2)s1` (configuration not stated), for which the cytotoxicity at 10 µM was -3.47%.
Turning to `Cc1nn(C)cc1-c1cc(C(=O)N2CCc3ncc(Cl)cc3C2)on1`, the cytotoxicity at 10 µM is -4.96%.
In the case of `Cc1noc(C)c1CCC(=O)N[C@@H]1CC[C@@H](Oc2cccnc2)[C@@H]1O`, the cytotoxicity at 10 µM was -2.62%.
Consider `CC(C)N(C(=O)c1ccnc(OCC(F)(F)F)c1)c1cccnc1`, for which the cytotoxicity at 10 µM was found to be 8.05%.
Take `Cc1nc2cc(NCc3cnn(C)c3)ccc2n1C`: the cytotoxicity at 10 µM worked out at 13.1%.
Regarding `N#Cc1cccc(CN2CCCC2Cn2cncn2)c1` (configuration not stated), the cytotoxicity at 10 µM stood at 3.15%.
The same measure for `CCC1(CC)CC(=O)N(CC(O)c2ccc(Cl)cc2)C1=O` (configuration not stated): 4.06%; for `CC(C)c1noc(CCNC(=O)NCC2COc3ccccc3O2)n1` (configuration not stated): 1.03%; for `COC(=O)c1ccc(N(C(=O)c2ccncc2)C(C)C)c(C)c1`: 0.503%.
The figure for `Cc1noc(CCCC(=O)NCCc2cc3ccccc3[nH]2)n1` is 1.38%; for `COC(=O)NCC(=O)NC1(C)CCc2ccccc2C1` (configuration not stated) it is 4.29%.
Take `COC1CCN(c2ccc(F)cc2CN(C)C(C)C(N)=O)CC1` (configuration not stated): the cytotoxicity at 10 µM turned out to be 9.13%.
In the case of `CCc1ccc(C(COC)NC(=O)c2ccsc2)o1` (configuration not stated), the cytotoxicity at 10 µM was found to be 1.57%.
Consider `COC(=O)c1ccc(Cn2nc(C)cc2C)c(OC)c1`, for which the cytotoxicity at 10 µM worked out at 10.7%.
For `COCCS(=O)(=O)NC(=O)c1nnn(-c2ccc(F)cc2)c1C1CC1`, the cytotoxicity at 10 µM worked out at 0.188%.
On to `O=C(NCc1ccc(CN2CCCCC2)cc1)Nc1cccnc1`, for which the cytotoxicity at 10 µM was found to be 74.5%.
For the compound `COc1cc(C)nc(N2CCN(C(=O)CCc3ccncc3)CC2)n1`, the cytotoxicity at 10 µM is -5%.
The same measure for `Cc1nn(CC(=O)N2CCCN(c3cccnn3)CC2)c(C)c1Cl`: -1.2%; for `O=C(CCC(=O)N1CCCC1c1ccsc1)N1CCOCC1` (configuration not stated): -10.2%.
For `COc1c(C2CCCN2C(=O)c2ccco2)c(C)nn1C` (configuration not stated), the cytotoxicity at 10 µM was -1.68%.
The same measure for `CCCN(C(=O)c1cnns1)C1CCCN(Cc2ccccc2)C1` (configuration not stated): -4.35%; for `Cc1nc(NC(=O)N[C@H](CO)c2ccccc2)sc1C`: -7.32%.
The figure for `COC(=O)c1ccc(OCCn2cnc(C#N)n2)cc1` is -2.01%; for `CN1CCN(C)C(CNc2c(C#N)cnc3ccc(Cl)cc23)C1` (configuration not stated) it is -4.58%; for `Cc1nc(S(=O)(=O)CCn2cccn2)n(C2CCCCC2)c1C` it is -5.58%.
The figure for `COc1cccc(CNc2nnc(C(C)(C)C)o2)c1OC` is -0.508%.
Regarding `OC1(CNC2CCN(c3ccccn3)CC2)CCc2ccccc21` (configuration not stated), the cytotoxicity at 10 µM was -3.48%.
For `CC(NC1(CNC(=O)Cn2cccn2)CCOCC1)c1ccccc1` (configuration not stated), the cytotoxicity at 10 µM was -3.07%.
The figure for `OC(CN(Cc1ccccc1)Cc1ccncc1)c1cccs1` (configuration not stated) is -3.65%; for `CC(NC(=O)CCCOc1ccccc1Cl)c1ccncc1` (configuration not stated) it is -13%.
The same measure for `CCC(NC1CCN(C(=O)c2ccccc2)CC1)c1cccs1` (configuration not stated): -2.62%.
`Cc1nn(C)c2ncnc(NCC(O)CN3CCCCC3)c12` (configuration not stated): the cytotoxicity at 10 µM was 1.2%.
The same measure for `C[C@@H]1CN(C2CCN(c3ccccc3F)CC2)CC[C@]1(C)O`: -5.32%; for `CN(CC1(O)CCCN(Cc2cccc(F)c2F)C1=O)C1CCCCC1` (configuration not stated): -11.1%; for `Cc1ccsc1[C@@H]1CCN(C(=O)CCC(=O)c2ccccc2)C[C@H]1O`: 3.52%.
The figure for `Cc1cc(C(=O)N2CC(O)CO2)c2cccc(C)c2n1` (configuration not stated) is 7.13%; for `CCc1ccc2nc(-c3cnn(C)c3)cc(C(=O)N3CCCC3)c2c1` it is 0.753%.
The figure for `CCc1ncc(S(C)(=O)=O)c(C2CCCNC2)n1` (configuration not stated) is -14.2%.
As to `C[C@@H]1CN(CCCOc2ccc(F)cc2)CC[C@@]1(O)C1CCOCC1`, the cytotoxicity at 10 µM was -8.01%.
`COCCNS(=O)(=O)c1cccc2c1CN(C(=O)c1cc(C)on1)CC2`: the cytotoxicity at 10 µM stood at 1.63%.
The figure for `Cc1c(C(C)N)cnn1-c1cccc2ccccc12` (configuration not stated) is 10.7%.
For `CCc1oc(C(=O)NC(C)c2ncn[nH]2)cc1CN1CCCC1` (configuration not stated), the cytotoxicity at 10 µM is -5.92%.
Consider `COCCn1ccnc1C1CCN(C(=O)CSc2nnc(C)o2)CC1`, for which the cytotoxicity at 10 µM is -11.5%.
Turning to `CC1CCCCN1C1CN(c2nc(C3CCCC3)nc3c2cnn3C)C1` (configuration not stated), the cytotoxicity at 10 µM was -0.699%.
For `O=C(O)C(c1ccc2c(c1)OCCO2)N1CCC(N2CCSCC2)CC1` (configuration not stated), the cytotoxicity at 10 µM is -1.1%.
The same measure for `O=C(c1ccccc1-c1nc[nH]n1)N1CCOC(C(F)(F)F)C1` (configuration not stated): -0.359%; for `O=C(NCCN1CCCCCC1)c1coc(COc2ccc(F)cc2)n1`: -4.07%; for `Cc1nc(C)n(C2CCCN(C(=O)CCOCC(C)C)C2)n1` (configuration not stated): -0.734%.
`Cc1nc(-c2ccccc2)n(CC(=O)NC2CCCC2)n1`: the cytotoxicity at 10 µM is -0.248%.
Consider `COc1ccccc1CNC(=O)CNCCn1cc(C)cn1`, for which the cytotoxicity at 10 µM is -1.9%.
The same measure for `O=C(CN1C=Nc2ccccc2S1(=O)=O)NCc1ccccc1`: -3.95%; for `Cc1ccc(C(=O)NC2CCN(CC(=O)N(C)c3ccccc3)CC2)o1`: -3.73%; for `Cc1cnc2c(S(=O)(=O)NCC3CC3)cccc2c1`: -2.87%.
The same measure for `CCc1ncc2c(n1)CN(CC(=O)Nc1ccncc1)CC2`: 0.0264%.
The same measure for `Cc1nccn1C1CCCN(C(=O)c2ccc3nnc(C)n3c2)C1` (configuration not stated): 2.01%.
`Cc1ccc(NC2CCN(C(=O)CCc3c(C)noc3C)CC2)nn1`: the cytotoxicity at 10 µM is -11.4%.
The figure for `Cc1nc(CN2CCC(N(C)Cc3nnc(C4CC4)n3C)C2)cs1` (configuration not stated) is -10.7%.
As to `Cc1nn(C)c(Cl)c1C1CCCN1C(=O)c1ccc2c(c1)COC2` (configuration not stated), the cytotoxicity at 10 µM is -16.1%.
The figure for `COc1ccccc1CNC(C)c1ccc2[nH]c(=O)[nH]c2c1` (configuration not stated) is -18%; for `N#CC1(C(=O)N2CCCN(c3nccs3)CC2)CCCC1` it is -11.1%.
As for `COCCOc1cccc(CNCC2CN(C)CCO2)c1` (configuration not stated), the cytotoxicity at 10 µM is -14.8%.
The figure for `Fc1cccc(-c2nc(CN3CCCC3Cn3cncn3)co2)c1` (configuration not stated) is -5.61%; for `O=C(NCc1cccnc1N1CCCCC1)c1cccs1` it is -4.43%; for `O=C(NCc1cc[nH]n1)NCC(O)c1ccccc1F` (configuration not stated) it is -17.1%.
For the compound `CC(Cn1ccnc1)NC(=O)N(C)Cc1ccc2c(c1)OCO2` (configuration not stated), the cytotoxicity at 10 µM was -16.1%.
For `CCOc1c(Cl)cc(/C=C/c2ncc(C(=O)O)s2)cc1OC`, the cytotoxicity at 10 µM amounted to 3.91%.
The figure for `O=C(COCc1ccccc1)N1CCCC1c1noc(C2CC2)n1` (configuration not stated) is -1.98%; for `Cc1nc(C2CCCN2C(=O)COCc2ccccc2)no1` (configuration not stated) it is -2.66%.
The same measure for `O=C(COc1cccc(Cl)c1)N1CCOCC1c1ncon1` (configuration not stated): -12.3%.
For the compound `Cc1csc(N2CCCN(C(=O)CCNc3ncccn3)CC2)n1`, the cytotoxicity at 10 µM is -10.5%.
The same measure for `CC(C)(C)OC(=O)NCCNC(=O)c1ccc(-c2ccco2)[nH]c1=O`: -13.1%.
The figure for `O=C(c1ccc2c(c1)OCCCO2)N1CCCC(n2cccn2)C1` (configuration not stated) is -15.6%; for `CC(NC(=O)Nc1cccnc1N1CCCC1)c1ccncc1` (configuration not stated) it is -19.3%; for `Cc1ccc(N2CCCC(NCc3ccc4c(c3)CCO4)C2)nn1` (configuration not stated) it is -16.1%.
The figure for `CCC1=N[C@@]2(CC[C@@H]3CN(CC4CC4)C[C@@H]32)C(=O)N1CC` is 6.56%; for `CO[C@@H]1CCN(Cc2cnn(C)c2)[C@@H]2CN(Cc3ccco3)C[C@@H]21` it is -12.5%.
For the compound `O=C(O)[C@]12CCCN(Cc3ccoc3)C[C@H]1CN(c1ncccn1)C2`, the cytotoxicity at 10 µM is 7.37%.
On to `COCCN1CCO[C@@H]2CN(C(=O)NCc3ccccc3)CC[C@@H]2C1`, for which the cytotoxicity at 10 µM came to 3.23%.
Take `CN(C)C(=O)CO[C@H]1CN(Cc2cccc(C#N)c2)[C@@H]2COC[C@H]12`: the cytotoxicity at 10 µM amounted to 11.4%.
On to `CN(Cc1cn2c(n1)CN(C(=O)c1ccc[nH]1)CC2)Cc1ccco1`, for which the cytotoxicity at 10 µM was -3.55%.
The figure for `CN1CCC2(CCN(Cc3nccs3)CC2)C1=O` is -3.03%.
As for `COc1cccc(C(=O)N2C[C@@H]3CC[C@H]2CN(Cc2cscn2)C3)c1`, the cytotoxicity at 10 µM stood at 1.5%.
